Measurements published in ChEMBL document CHEMBL1154566, “Quadranosides I-V, new triterpene glucosides from the seeds of Combretum quadrangulare” (2000).
Activity calls are given as the source filed them. The calls are words filed in the database; no cut-off is given here.

Legend:
Type in all cases: functional
Hepatocyte [1] = assay: Hepatoprotective activity against mouse hepatocytes assessed as inhibition of D-galactosamine/TNFalpha-induced cell death at 200 uM after 18 hrs by MTT assay
How it was run: (§1)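 Primary cultured mouse hepatocytes in Williams' E medium with 10% calf serum, penicillin G, streptomycin, 100 µM dexamethasone and 50 ng/mL insulin, seeded at 10^5 cells/well and preincubated 2 h. The medium was then replaced with fresh medium holding 0.5 mM D-GalN plus test sample.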

Hepatocyte [2] = assay: Hepatoprotective activity against mouse hepatocytes assessed as inhibition of D-galactosamine/TNFalpha-induced cell death at 50 uM after 18 hrs by MTT assay; how it was run: as §1
Hepatocyte [3] = assay: Hepatoprotective activity against mouse hepatocytes assessed as inhibition of D-galactosamine/TNFalpha-induced cell death at 100 uM after 18 hrs by MTT assay; how it was run: as §1
Hepatocyte [4] = assay: Hepatoprotective activity against mouse hepatocytes assessed as inhibition of D-galactosamine/TNFalpha-induced cell death at 25 uM after 18 hrs by MTT assay; how it was run: as §1

Compound	inhibition at 200 µM (Hepatocyte [1]) [%]	inhibition at 50 µM (Hepatocyte [2]) [%]	inhibition at 100 µM (Hepatocyte [3]) [%]	Activity (Hepatocyte [1])	Activity (Hepatocyte [2])	Activity (Hepatocyte [3])	Activity (Hepatocyte [4])	inhibition at 25 µM (Hepatocyte [4]) [%]
CC1=C(C)[C@H]2C3=CC[C@@H]4[C@@]5(C)C[C@@H](O)[C@H](O)[C@@](C)(CO)[C@@H]5CC[C@@]4(C)[C@]3(C)CC[C@@]2(C(=O)O[C@@H]2O[C@H](CO)[C@@H](O)[C@H](O)[C@H]2O)CC1	15	8.3	25					
C[C@H]1[C@H](C)CC[C@]2(C(=O)O[C@@H]3O[C@H](CO)[C@@H](O)[C@H](O)[C@H]3O)CC[C@]3(C)C(=CC[C@@H]4[C@@]5(C)C[C@@H](O)[C@H](O)[C@@](C)(CO)[C@@H]5CC[C@]43C)[C@H]12				inactive	inactive	inactive	inactive	
Oc1cc(O)c2c(c1)O[C@H](c1ccc(O)c(O)c1)[C@H](O)C2 [(-)-EPICATECHIN]	98.9	38	58.1					
CC1(C)CC[C@]2(C(=O)O)CC[C@]3(C)C(=CC[C@@H]4[C@@]5(C)C[C@@H](O)[C@H](O)[C@@](C)(CO)[C@@H]5CC[C@]43C)[C@@H]2[C@@H]1O [ARJUNGENIN]	46.2	31.8	37					
CC1(C)CC[C@]2(C(=O)O[C@@H]3O[C@H](CO)[C@@H](O)[C@H](O)[C@H]3O)CC[C@]3(C)C(=CC[C@@H]4[C@@]5(C)C[C@@H](O)[C@H](O)[C@@](C)(CO)[C@@H]5CC[C@]43C)[C@@H]2[C@@H]1O [ARJUNGLUCOSIDE I]	32.7	10.1	31.5					
Oc1cc(O)c2c(c1)O[C@H](c1cc(O)c(O)c(O)c1)[C@@H](O)C2 [GALLOCATECHIN]	33.5	19.7	30.3					
C[C@@]1(CO)CC[C@]2(C(=O)O[C@@H]3O[C@H](CO)[C@@H](O)[C@H](O)[C@H]3O)CC[C@]3(C)C(=CC[C@@H]4[C@@]5(C)C[C@@H](O)[C@H](O)[C@@](C)(CO)[C@@H]5CC[C@]43C)[C@@H]2C1 [QUADRANOSIDE III]	35.5	8	17.8					15.1
C=C(C)[C@@H]1CC[C@]2(C(=O)O[C@@H]3O[C@H](CO)[C@@H](O)[C@H](O)[C@H]3O)CC[C@]3(C)[C@H](CC[C@@H]4[C@@]5(C)C[C@@H](O)[C@H](O)[C@@](C)(CO)[C@@H]5[C@H](O)C[C@]43C)[C@@H]12 [QUADRANOSIDE II]	83.6	40.9	46.1					32
C=C(C)[C@@H]1CC[C@]2(C(=O)O[C@@H]3O[C@H](CO)[C@@H](O)[C@H](O)[C@H]3O)CC[C@]3(C)[C@H](CC[C@@H]4[C@@]5(C)C[C@@H](O)[C@H](O)C(C)(C)[C@@H]5[C@H](O)C[C@]43C)[C@@H]12 [QUADRANOSIDE I]	71.2	37.6	29.7					6.3
CC1=C2C3=CC[C@@H]4[C@@]5(C)C[C@@H](O)[C@H](O)[C@@](C)(CO)[C@@H]5[C@H](O)C[C@@]4(C)[C@]3(C)CC[C@@]2(C(=O)O[C@@H]2O[C@H](CO)[C@@H](O)[C@H](O)[C@H]2O)CC[C@H]1C [QUADRANOSIDE V]	80.1	67.5	77.7					59.3
COc1cc(C2Oc3cc([C@H]4Oc5cc(O)cc(O)c5C(=O)[C@@H]4O)ccc3OC2CO)ccc1O (some centres undefined) [SILIBININ]	70.8	61.2	96.5					38.1
